In ChEMBL document CHEMBL1136932, “Discovery, SAR, and pharmacokinetics of a novel 3-hydroxyquinolin-2(1H)-one series of potent D-amino acid oxidase (DAAO) inhibitors” (J Med Chem, 2009):
The source made the active and inactive calls. The rule behind the calls is not given here.

Assays:
Mus musculus = assay: Elevation of D-serine level in 129/SVEV mouse cerebellum at 10 mg/kg, sc after 4 hrs by LC/MS-MS analysis; format: functional, organism-based; design: dose 10 mg/kg
Method in brief: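 Male rats (1-2 mL/kg) or male mice (10 mL/kg) received compound or vehicle sc in 5% DMSO/5% Cremophor EL/90% saline. At 4 h, cerebella were taken under CO2 anesthesia, homogenized in 3 volumes PBS and extracted with 16 volumes acetonitrile, and the supernatant was dried.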

Brain [1] = assay: Free drug level in 129/SVEV mouse brain at 10 mg/kg, sc after 4 hrs; details: in vivo
[2] = Ratio of drug level in brain to plasma in 129/SVEV mouse at 10 mg/kg, sc after 4 hrs; details: read-out: BPR
[3] = Dissociation constant, pKa of the compound; format: physicochemical
D-aspartate oxidase = target: T1, D-aspartate oxidase (Homo sapiens, UniProt Q99489); assay: Inhibition of human recombinant DDO expressed in sf9 insect cells assessed as degradation of D-aspartic acid by fluorescence assay
T1 sequence (Q99489 whole entry): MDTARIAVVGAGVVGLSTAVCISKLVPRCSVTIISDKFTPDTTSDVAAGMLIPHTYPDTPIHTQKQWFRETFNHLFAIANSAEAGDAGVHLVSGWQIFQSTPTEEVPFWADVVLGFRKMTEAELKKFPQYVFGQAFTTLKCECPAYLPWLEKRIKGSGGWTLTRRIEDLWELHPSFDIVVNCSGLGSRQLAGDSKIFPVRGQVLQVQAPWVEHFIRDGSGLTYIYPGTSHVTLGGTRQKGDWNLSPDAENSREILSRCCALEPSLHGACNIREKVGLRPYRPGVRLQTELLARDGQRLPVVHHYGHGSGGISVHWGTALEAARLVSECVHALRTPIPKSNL

[4] = Displacement of [3H]glycine from NMDA receptor at 10 uM
[5] = Clearance in Sprague-Dawley CD rat plasma at 3 mg/kg, po and 1 mg/kg, iv; format: ADME, organism-based
Rattus norvegicus = assay: Volume of distribution in Sprague-Dawley CD rat at 3 mg/kg, po and 1 mg/kg, iv; format: ADME, organism-based; details: in vivo
[6] = Half life in Sprague-Dawley CD rat at 3 mg/kg, po and 1 mg/kg, iv; format: ADME, organism-based; details: in vivo
[7] = Oral bioavailability in Sprague-Dawley CD rat at 3 mg/kg; format: ADME, organism-based; details: in vivo
[8] = Cmax in Sprague-Dawley CD rat at 3 mg/kg, po; format: ADME, organism-based; design: dose 3 mg/kg, route oral; details: in vivo
D-amino-acid oxidase = D-amino-acid oxidase (Rattus norvegicus, UniProt O35078); assay: Inhibition of rat recombinant DAAO expressed in sf9 insect cells assessed as degradation of D-serine by fluorescence assay
[9] = Ratio of drug level in brain to plasma in Sprague-Dawley CD rat at 56 mg/kg, sc after 4 hrs; format: ADME, organism-based; design: dose 56 mg/kg, route subcutaneous; details: read-out: BPR
[10] = Fraction unbound in Sprague-Dawley CD rat brain at 56 mg/kg, sc after 4 hrs; format: ADME, organism-based; design: dose 56 mg/kg, route subcutaneous
Brain [11] = assay: Free drug level in Sprague-Dawley CD rat brain at 56 mg/kg, sc after 4 hrs; format: ADME, organism-based; design: dose 56 mg/kg, route subcutaneous; details: in vivo

Chain of D-amino-acid oxidase (O35078 whole entry): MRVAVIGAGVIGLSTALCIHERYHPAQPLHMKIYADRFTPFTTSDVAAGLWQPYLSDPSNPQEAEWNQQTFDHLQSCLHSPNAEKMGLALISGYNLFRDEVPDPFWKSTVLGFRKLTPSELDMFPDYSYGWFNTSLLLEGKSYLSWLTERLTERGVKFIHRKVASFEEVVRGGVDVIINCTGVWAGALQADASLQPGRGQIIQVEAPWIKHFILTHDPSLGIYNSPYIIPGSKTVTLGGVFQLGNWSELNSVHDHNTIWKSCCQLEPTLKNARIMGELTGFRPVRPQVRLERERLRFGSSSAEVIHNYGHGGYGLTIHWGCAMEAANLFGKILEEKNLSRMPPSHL

SMILES: O=c1[nH]c2ncc(F)c(Cl)c2cc1O
- Activity (Mus musculus): Active
- Drug uptake (Brain [1]): 12 nM
- Kp at 4 h [2]: 0.1

SMILES: Oc1noc2cc(Cl)ccc12
- pKa [3]: 4

SMILES: O=c1[nH]c2ccc(Cl)cc2cc1O
- IC50 (D-aspartate oxidase): > 50 µM

SMILES: O=c1[nH]c2ccncc2cc1O
- IC50 (D-aspartate oxidase): > 36 µM

SMILES: O=c1[nH]c2cnccc2cc1O
- IC50 (D-aspartate oxidase): > 50 µM

SMILES: O=c1[nH]c2nccnc2cc1O
- IC50 (D-aspartate oxidase): > 50 µM

SMILES: O=c1[nH]c2c(F)cccc2cc1O
- inhibition [4]: < 50%

SMILES: O=c1[nH]c2ccc(F)cc2cc1O
- clearance [5]: 4.32 L/h/kg
- Vd (Rattus norvegicus): 2.3 L/kg
- half-life [6]: 0.9 h
- bioavailability [7]: 44%
- Cmax [8]: 0.216 µg/mL
- inhibition [4]: < 50%

SMILES: O=c1[nH]c2cccnc2cc1O
- IC50 (D-aspartate oxidase): > 50 µM

SMILES: O=c1[nH]c2ncccc2cc1O
- inhibition [4]: < 50%
- IC50 (D-aspartate oxidase): > 7.64 µM

SMILES: Cc1ccc2cc(O)c(=O)[nH]c2c1
- IC50 (D-aspartate oxidase): 21.5 µM

SMILES: O=c1[nH]c2cccc(Cl)c2cc1O
- IC50 (D-amino-acid oxidase): 0.04 µM
- inhibition [4]: < 50%
- IC50 (D-aspartate oxidase): 206 µM

SMILES: CCc1cccc2cc(O)c(=O)[nH]c12
- IC50 (D-aspartate oxidase): > 50 µM

SMILES: Cc1cc(C(=O)O)n[nH]1
- pKa [3]: 4

SMILES: Cc1c(O)c(=O)[nH]c2ccccc12
- IC50 (D-aspartate oxidase): 32.3 µM

SMILES: O=c1[nH]c2cccc(F)c2cc1O
- inhibition [4]: < 50%
- IC50 (D-aspartate oxidase): 64 µM

SMILES: CCc1cccc2[nH]c(=O)c(O)cc12
- inhibition [4]: < 50%

SMILES: O=c1[nH]c2ccccc2cc1O
- clearance [5]: 2.76 L/h/kg
- Vd (Rattus norvegicus): 10.8 L/kg
- bioavailability [7]: 0.9%
- Cmax [8]: 0.0055 µg/mL
- Kp at 4 h [9]: 0.7
- fraction unbound at 4 h [10]: 0.22
- Drug uptake (Brain [11]): 670 nM
- inhibition [4]: 29%
- pKa [3]: 8.7
- Drug uptake (Brain [1]): 15 nM
- Kp at 4 h [2]: 2

SMILES: Cc1cccc2[nH]c(=O)c(O)cc12
- inhibition [4]: < 50%

SMILES: O=C(O)c1cc2occc2[nH]1
- IC50 (D-amino-acid oxidase): 0.424 µM
- pKa [3]: 4
- Kp at 4 h [2]: 0.8
- IC50 (D-aspartate oxidase): > 19.5 µM

SMILES: O=c1[nH]c2cc(F)ccc2cc1O
- clearance [5]: 0.9 L/h/kg
- Vd (Rattus norvegicus): 1.2 L/kg
- half-life [6]: 5.4 h
- bioavailability [7]: 38%
- Cmax [8]: 0.754 µg/mL
- inhibition [4]: < 50%
- IC50 (D-aspartate oxidase): 22.4 µM

SMILES: O=c1[nH]c2c(Cl)cccc2cc1O
- IC50 (D-aspartate oxidase): > 43.4 µM

SMILES: Cc1cccc2cc(O)c(=O)[nH]c12
- IC50 (D-aspartate oxidase): 31.6 µM
